aDG glyco act: alpha-DG glycosylation activation; actives 0.22% (n = 360,000); Pro5-aDG cells, alpha-DG glycosylation AlphaScreen (IIH6); 0% Pro5, 100% B10-LARGE cell signal; activation, % at 10 µM;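 active means activation of at least 8% versus controls, or a plate z-score of at least 8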;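 further: Pro5 are CHO cells carrying HIG-tagged alpha-DG that lacks glycosylation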
XiGFP reactiv: activators of X-chromosome reactivation in mouse fibroblasts; XiGFP mouse fibroblasts, % GFP-positive cells imaging, 3 d; cells co-treated with 5-aza-dC sensitizer; scaled so ellipticine positive control = 100%; activation, % at 7.58 µM; actives 0.055% (n = 360,000); AID 743238;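 active means mean normalized replicate activation at least 10% and every replicate at or above 10%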;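 further: 0% = median of on-plate neutral control wells and 100% = ellipticine 6 µM median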
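Material: XiGFP fibroblasts, SV40-immortalized. Buffer or medium: DMEM plus 5-aza-dC sensitizer. Compound: single concentration per compound, delivered by pin transfer. Times: 3 days compound exposure. Controls: ellipticine 6 µM.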
CSN deneddyl inh: blocks human CSN-mediated cullin deneddylation. Q92905. Purified CSN, SCF-Nedd8-OG deneddylation, fluorescence polarization. inhibition, % at 12.5 µM. actives 0.38% (n = 360,000);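 active means pattern-corrected inhibition above about 35%, with an unprinted fluorescence ratio check between 0.5 and 1.5, limit read from the data, passing the limit was not always enough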;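 further: 0% = enzyme with substrate and 100% = substrate without enzyme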
Target sequence (Q92905 whole entry, looked up, one chain of several): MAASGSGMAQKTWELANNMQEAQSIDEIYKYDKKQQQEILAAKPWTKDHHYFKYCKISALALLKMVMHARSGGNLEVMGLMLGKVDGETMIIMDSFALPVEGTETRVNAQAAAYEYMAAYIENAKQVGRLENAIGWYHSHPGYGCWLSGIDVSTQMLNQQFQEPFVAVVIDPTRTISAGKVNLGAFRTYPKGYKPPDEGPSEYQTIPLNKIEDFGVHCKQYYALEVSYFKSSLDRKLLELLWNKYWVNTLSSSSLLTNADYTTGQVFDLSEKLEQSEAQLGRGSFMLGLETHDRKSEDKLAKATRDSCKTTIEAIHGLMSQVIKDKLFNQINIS
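Assay system: purified human Csn5 enzyme expressed in HEK293T cells; Input: 0.24 nM Csn5 enzyme, final concentration; Reagent: 10 nM SCFSkp2-Nedd8OG; Compound dosing: 12.5 µM single point; Times: reaction 90 min, room temperature; Technique: fluorescence polarization readout.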
HNF4A DNA FP: change in binding of human HNF4 alpha to DNA; HNF4a-FITC DNA binding, fluorescence polarization, 1 h; activity change, % at 10 µM; actives 0.3% (n = 360,000); in the data active means activity change above about 30%, passing the limit was not always enough
Rpn11 inh: Rpn11 (human) deubiquitinase inhibition; human 26S proteasome, Ub4-pepOG fluorescence polarization; 20S core pre-blocked with epoxomicin; inhibition, % at 20 µM; actives 0.59% (n = 360,000);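 active means inhibition at 20 µM, scaled to each plate's controls, above about 33%, limit read from the data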
Target sequence (O00487 whole entry, looked up): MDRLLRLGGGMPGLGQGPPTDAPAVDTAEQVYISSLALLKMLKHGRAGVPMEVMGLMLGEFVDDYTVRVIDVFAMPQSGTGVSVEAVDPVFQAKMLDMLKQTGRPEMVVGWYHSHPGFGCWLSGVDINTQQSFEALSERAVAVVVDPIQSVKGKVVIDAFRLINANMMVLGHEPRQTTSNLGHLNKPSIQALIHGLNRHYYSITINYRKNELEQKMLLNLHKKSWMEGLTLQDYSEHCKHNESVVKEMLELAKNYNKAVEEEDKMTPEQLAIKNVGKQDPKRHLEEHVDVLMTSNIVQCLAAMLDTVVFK
TPT1 inhibitor: C. albicans TPT1 enzyme inhibition. recombinant caTPT1, FP RNA substrate dephosphorylation. inhibition, % at 5 µM. actives 0.81% (n = 300,000). AID 1962;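 active means inhibition above the mean of all tested compounds plus 3 SD, set per screening campaign, cut at about 24% in these data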;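 further: plate controls were DMSO alone for no effect and ferristatin control at 100 nM for full effect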
CSN deneddyl val: Csn5 (human) deneddylation inhibition, single-concentration validation. AID 720654. shares compounds with CSN deneddyl inh. inhibition, % at 16.6 µM. actives 62% (n = 540). Csn5 deneddylation of SCF-Nedd8OG, fluorescence polarization, 90 min; in the data active means inhibition above about 50%;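 further: 0% = DMSO with enzyme and 100% = no enzyme wells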
MMP2 cntr CSN: counter-screen for CSN deneddylation inhibitors: human MMP-2 inhibition; shares compounds with CSN deneddyl inh; recombinant MMP-2, FRET substrate fluorescence, 60 min; inhibition, % at 16.6 µM; actives 33% (n = 540); AID 720655;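 active means corrected plate-normalized z-score of 5 or more, or -5 or less, or inhibition of 15% or more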;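 further: plate controls were DMSO wells with enzyme for no effect and buffer wells lacking MMP-2 for full effect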
Thrombin cntr: thrombin (bovine) inhibition, counter-screen for CSN hits; actives 49% (n = 540); shares compounds with CSN deneddyl inh; bovine thrombin cleavage of Ub4-pepOG, fluorescence polarization; inhibition, % at 16.6 µM;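 active means inhibition at or above a set limit, with a fluorescence interference ratio between 0.5 and a set maximum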
Active calls of the source: *. Shown are actives, neighbours in structure and some others; about 1.3% of the full set was active somewhere.

What do the screens show for `Cc1ccc(S(=O)(=O)Cc2ccc(C(=O)O)o2)cc1`?
aDG glyco act: 0; CSN deneddyl inh: 35*; HNF4A DNA FP: -24; Rpn11 inh: -5; TPT1 inhibitor: 2; CSN deneddyl val: 64*; MMP2 cntr CSN: 22*; Thrombin cntr: 6

How did Cc1ccc(S(=O)c2ccc([N+](=O)[O-])c3nonc23)cc1 (stereo unspecified) do in these assays?
aDG glyco act: 0; XiGFP reactiv: 0; CSN deneddyl inh: 42*; HNF4A DNA FP: 10; Rpn11 inh: -5; CSN deneddyl val: 83*; MMP2 cntr CSN: -50*; Thrombin cntr: 2

Results for Cc1cc(-c2csc(NC(=O)c3ccc(=O)[nH]c3)n2)c(C)n1Cc1ccco1 ?
aDG glyco act: 0; XiGFP reactiv: 1; CSN deneddyl inh: 40*; HNF4A DNA FP: -53; Rpn11 inh: 20; TPT1 inhibitor: 8; CSN deneddyl val: 98*; MMP2 cntr CSN: 8; Thrombin cntr: -1

What do the screens show for `CCCCn1c(NC(=O)c2ccccc2Cl)c(C#N)c2nc3ccccc3nc21`?
aDG glyco act: 1; CSN deneddyl inh: 59*; HNF4A DNA FP: 64*; Rpn11 inh: 23; TPT1 inhibitor: 16; CSN deneddyl val: 98*; MMP2 cntr CSN: 2; Thrombin cntr: -36

How did Cc1cc(C(=O)O)ccc1-c1ccc(/C=C2\NC(=O)N(Cc3ccc(F)cc3)C2=O)o1 do in these assays?
aDG glyco act: 0; XiGFP reactiv: 0; CSN deneddyl inh: 36*; HNF4A DNA FP: -17; Rpn11 inh: -8; TPT1 inhibitor: 1; MMP2 cntr CSN: 17*; Thrombin cntr: 16*

Results for CCCc1ccc(O)c(N=Cc2cc(Br)cc(OCC)c2O)c1 ?
aDG glyco act: 0; XiGFP reactiv: 0; CSN deneddyl inh: 38*; HNF4A DNA FP: 11; Rpn11 inh: 24; TPT1 inhibitor: 6; CSN deneddyl val: 89*; MMP2 cntr CSN: -5; Thrombin cntr: 46*

How did COc1ccc(CN(C)C[C@H]2OCCCC[C@@H](C)Oc3ccc(NC(=O)c4ccccc4)cc3C(=O)N([C@@H](C)CO)C[C@H]2C)cc1 do in these assays?
XiGFP reactiv: 0

What do the screens show for `CC(C)NC(=O)N(C)C[C@@H]1Oc2ccc(N(C)C)cc2C(=O)N(C)C[C@H]1C`?
XiGFP reactiv: 0

Results for CC(=O)NN1C(=O)/C(=C/c2ccc(Br)o2)SC1=S ?
aDG glyco act: 0; CSN deneddyl inh: 51*; HNF4A DNA FP: 60*; Rpn11 inh: 34; TPT1 inhibitor: 12; CSN deneddyl val: 96*; MMP2 cntr CSN: 19*; Thrombin cntr: 34*

How did O=C1C(=O)c2cccnc2-c2ncccc21 do in these assays?
aDG glyco act: 0; XiGFP reactiv: 0; CSN deneddyl inh: 59*; HNF4A DNA FP: 0; Rpn11 inh: 12; CSN deneddyl val: 5; MMP2 cntr CSN: -1; Thrombin cntr: -32

What do the screens show for `COc1cccc(/C=N/NC(=O)CSc2ccccc2C)c1O`?
aDG glyco act: 1; XiGFP reactiv: 0; CSN deneddyl inh: 100*; HNF4A DNA FP: -2; Rpn11 inh: 2; TPT1 inhibitor: 0; CSN deneddyl val: 112*; MMP2 cntr CSN: 10; Thrombin cntr: 1

How did COc1ccc(C2c3ccc4ccccc4c3Oc3ncn(CCCO)c(=N)c32)cc1 (stereo unspecified) do in these assays?
aDG glyco act: 0; XiGFP reactiv: 0; CSN deneddyl inh: 5; HNF4A DNA FP: 3; Rpn11 inh: -21; TPT1 inhibitor: 1

Results for Cc1sc2ncnc(N/N=C/c3cccc(O)c3)c2c1C ?
aDG glyco act: 0; XiGFP reactiv: 0; CSN deneddyl inh: 4; HNF4A DNA FP: 3; Rpn11 inh: 5; TPT1 inhibitor: 2

What do the screens show for `Nc1cccc2c1C(=O)N(C(=O)/C=C/c1cccc(Br)c1)C2=O`?
aDG glyco act: 0; XiGFP reactiv: 0; CSN deneddyl inh: 41*; HNF4A DNA FP: -10; Rpn11 inh: 10; CSN deneddyl val: 68*; MMP2 cntr CSN: 4; Thrombin cntr: 46*

How did COC(=O)c1ccc2c(c1)C(C)(C)C(/C=C/c1ccccc1O)=[N+]2C do in these assays?
aDG glyco act: 0; CSN deneddyl inh: 44*; HNF4A DNA FP: 37*; TPT1 inhibitor: 19; CSN deneddyl val: 68*; MMP2 cntr CSN: -12; Thrombin cntr: 30*

What do the screens show for `C#CCOCCOCCOCCNc1nc(N2CCN(C(=O)CCCCCCCCCCNC(=O)[C@H]([C@@H](C)CC)n3cc(CCCCN=C(N)N)nn3)CC2)nc(N2CCN(C(=O)CCCCCCCCCCNC(=O)[C@H]([C@@H](C)CC)n3cc(CCCCN=C(N)N)nn3)CC2)n1`?
TPT1 inhibitor: -1

What do the screens show for `O=C(O)c1ccc(-n2cccc2/C=C2/NC(=O)N(c3ccccc3)C2=O)cc1`?
aDG glyco act: 0; XiGFP reactiv: 0; CSN deneddyl inh: 36*; HNF4A DNA FP: -64; Rpn11 inh: 35; TPT1 inhibitor: -1; CSN deneddyl val: 71*; MMP2 cntr CSN: 20*; Thrombin cntr: -21

Results for Cn1cc(/C=C2\SC(=O)NC2=S)c2ccccc21 ?
aDG glyco act: 0; XiGFP reactiv: 1; CSN deneddyl inh: -75; HNF4A DNA FP: -39; Rpn11 inh: -44; TPT1 inhibitor: -3

Results for Cc1ccc(NC(=O)c2ccc(NCCCN3CCOCC3)c([N+](=O)[O-])c2)cc1Cl ?
aDG glyco act: 2; XiGFP reactiv: 0; CSN deneddyl inh: -16; HNF4A DNA FP: 3; Rpn11 inh: 7; TPT1 inhibitor: -2

What do the screens show for `CN1CCCC2(CCCN(Cc3nc(Cc4cccc(C(F)(F)F)c4)no3)C2)C1` (stereo unspecified)?
aDG glyco act: 2; XiGFP reactiv: 0; CSN deneddyl inh: -4; HNF4A DNA FP: -3; Rpn11 inh: -6; TPT1 inhibitor: 4

What do the screens show for `O=C(COc1ccc(Cl)cc1Cl)Nc1ccc(C(=O)Nc2ccccc2C(=O)O)cc1`?
aDG glyco act: 0; XiGFP reactiv: 0; CSN deneddyl inh: 52*; HNF4A DNA FP: -5; Rpn11 inh: 7; TPT1 inhibitor: -1; CSN deneddyl val: 75*; MMP2 cntr CSN: 20*; Thrombin cntr: 6

How did N#Cc1c(N2CCCC(O)C2)nc(N)c2c(N)nc3c(c12)CC(=O)N3C12CC3CC(CC(C3)C1)C2 (stereo unspecified) do in these assays?
aDG glyco act: 0; CSN deneddyl inh: 52*; HNF4A DNA FP: 28; Rpn11 inh: 28; TPT1 inhibitor: 7; CSN deneddyl val: 93*; MMP2 cntr CSN: 4; Thrombin cntr: -43

High-throughput results: PubChem BioAssay, several laboratories
